Experimental data: ChEMBL document CHEMBL2346534, “Design, synthesis and in vitro anti-proliferative activity of 4,6-quinazolinediamines as potent EGFR-TK inhibitors” (Eur J Med Chem, 2013)

How the values were obtained:
Type in all cases: functional
ACHN = assay: Cytotoxicity against human ACHN cells assessed as cell growth at 10^-5 M after 48 hrs by SRB assay; conditions: read-out: Activity
How it was run: (§1)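 NCI 60 single-dose screen at 10^-5 M. Cells in RPMI 1640 with 5% FBS and 2 mM L-glutamine, preincubated 24 h at 37 °C/5% CO2. Drug from DMSO stock, then 48 h exposure. TCA fixation, SRB staining, absorbance at 515 nm. Result given as percent growth of treated cells relative to untreated control.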

[1] = Cytotoxicity against human NCI-ADR-RES cells assessed as cell growth at 10^-5 M after 48 hrs by SRB assay; conditions: read-out: Activity
How it was run: (§2)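 NCI 60-panel single-dose primary screen at 10^-5 M. Cells are grown in RPMI 1640 with 5% FBS and 2 mM L-glutamine and preincubated 24 h at 37 °C. Drug exposure is 48 h. Cells are TCA-fixed, stained with SRB and absorbance is read at 515 nm. Results are reported as percent growth of treated cells versus untreated controls, corrected using time-zero plates.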

PC-3 = assay: Cytotoxicity against human PC3 cells assessed as cell growth at 10^-5 M after 48 hrs by SRB assay; conditions: PC-3, 48 h, read-out: Activity; how it was run: as §2
M14 = assay: Cytotoxicity against human M14 cells assessed as cell growth at 10^-5 M after 48 hrs by SRB assay; conditions: M14, 48 h, read-out: Activity; how it was run: as §1
Malme-3M = assay: Cytotoxicity against human MALME-3M cells assessed as cell growth at 10^-5 M after 48 hrs by SRB assay; conditions: read-out: Activity; how it was run: as §1
CCRF-CEM = assay: Cytotoxicity against human CCRF-CEM cells assessed as cell growth at 10^-5 M after 48 hrs by SRB assay; conditions: read-out: Activity; how it was run: as §1
SF-539 = assay: Cytotoxicity against human SF539 cells assessed as cell growth at 10^-5 M after 48 hrs by SRB assay; conditions: SF-539, 48 h, read-out: Activity; how it was run: as §2
NCI-H460 = assay: Cytotoxicity against human NCI-H460 cells assessed as cell growth at 10^-5 M after 48 hrs by SRB assay; conditions: NCI-H460, 48 h, read-out: Activity; how it was run: as §2
RXF 393 = assay: Cytotoxicity against human RXF393 cells assessed as cell growth at 10^-5 M after 48 hrs by SRB assay; conditions: RXF 393, 48 h, read-out: Activity; how it was run: as §2
DU-145 = assay: Cytotoxicity against human DU145 cells assessed as cell growth at 10^-5 M after 48 hrs by SRB assay; conditions: DU-145, 48 h, read-out: Activity; how it was run: as §1
HCT-116 = assay: Cytotoxicity against human HCT116 cells assessed as cell growth at 10^-5 M after 48 hrs by SRB assay; conditions: HCT-116, 48 h, read-out: Activity; how it was run: as §1
SNB-75 = assay: Cytotoxicity against human SNB75 cells assessed as cell growth at 10^-5 M after 48 hrs by SRB assay; conditions: SNB-75, 48 h, read-out: Activity; how it was run: as §2
U-251 = assay: Cytotoxicity against human U251 cells assessed as cell growth at 10^-5 M after 48 hrs by SRB assay; conditions: U-251, 48 h, read-out: Activity
How it was run: (§3)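 NCI primary single-dose screen at 10^-5 M. Cells grown in RPMI 1640 with 5% FBS and 2 mM L-glutamine, given 24 h before drug addition, then 48 h exposure at 37 °C, 5% CO2. Cells TCA-fixed, stained with SRB, read at 515 nm. Reported as percent growth of treated cells relative to untreated controls.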

RPMI-8226 = assay: Cytotoxicity against human RPMI8226 cells assessed as cell growth at 10^-5 M after 48 hrs by SRB assay; conditions: RPMI-8226, 48 h, read-out: Activity; how it was run: as §2
Hs-578T = assay: Cytotoxicity against human Hs578T cells assessed as cell growth at 10^-5 M after 48 hrs by SRB assay; conditions: read-out: Activity; how it was run: as §1
UO-31 = assay: Cytotoxicity against human UO31 cells assessed as cell growth at 10^-5 M after 48 hrs by SRB assay; conditions: UO-31, 48 h, read-out: Activity; how it was run: as §3
OVCAR-4 = assay: Cytotoxicity against human OVCAR4 cells assessed as cell growth at 10^-5 M after 48 hrs by SRB assay; conditions: OVCAR-4, 48 h, read-out: Activity; how it was run: as §2
MCF7 = assay: Cytotoxicity against human MCF7 cells assessed as cell growth at 10^-5 M after 48 hrs by SRB assay; conditions: MCF7, 48 h, read-out: Activity; how it was run: as §1
HOP-62 = assay: Cytotoxicity against human HOP62 cells assessed as cell growth at 10^-5 M after 48 hrs by SRB assay; conditions: HOP-62, 48 h, read-out: Activity; how it was run: as §1
SN12C = assay: Cytotoxicity against human SN12C cells assessed as cell growth at 10^-5 M after 48 hrs by SRB assay; conditions: read-out: Activity; how it was run: as §2
SW-620 = assay: Cytotoxicity against human SW620 cells assessed as cell growth at 10^-5 M after 48 hrs by SRB assay; conditions: SW-620, 48 h, read-out: Activity; how it was run: as §3
OVCAR-8 = assay: Cytotoxicity against human OVCAR8 cells assessed as cell growth at 10^-5 M after 48 hrs by SRB assay; conditions: OVCAR-8, 48 h, read-out: Activity; how it was run: as §2
IGROV-1 = assay: Cytotoxicity against human IGROV1 cells assessed as cell growth at 10^-5 M after 48 hrs by SRB assay; conditions: IGROV-1, 48 h, read-out: Activity; how it was run: as §1
A498 = assay: Cytotoxicity against human A498 cells assessed as cell growth at 10^-5 M after 48 hrs by SRB assay; conditions: A498, 48 h, read-out: Activity; how it was run: as §1
MOLT-4 = assay: Cytotoxicity against human MOLT4 cells assessed as cell growth at 10^-5 M after 48 hrs by SRB assay; conditions: MOLT-4, 48 h, read-out: Activity; how it was run: as §2
SF-295 = assay: Cytotoxicity against human SF295 cells assessed as cell growth at 10^-5 M after 48 hrs by SRB assay; conditions: SF-295, 48 h, read-out: Activity; how it was run: as §2
MDA-MB-435 = assay: Cytotoxicity against human MDA-MB-435 cells assessed as cell growth at 10^-5 M after 48 hrs by SRB assay; conditions: MDA-MB-435, 48 h, read-out: Activity; how it was run: as §1
NCI-H23 = assay: Cytotoxicity against human NCI-H23 cells assessed as cell growth at 10^-5 M after 48 hrs by SRB assay; conditions: NCI-H23, 48 h, read-out: Activity; how it was run: as §2
HCT-15 = assay: Cytotoxicity against human HCT15 cells assessed as cell growth at 10^-5 M after 48 hrs by SRB assay; conditions: HCT-15, 48 h, read-out: Activity; how it was run: as §1
MDA-MB-468 = assay: Cytotoxicity against human MDA-MB-468 cells assessed as cell growth at 10^-5 M after 48 hrs by SRB assay; conditions: MDA-MB-468, 48 h, read-out: Activity; how it was run: as §2
HCC 2998 = assay: Cytotoxicity against human HCC2998 cells assessed as cell growth at 10^-5 M after 48 hrs by SRB assay; conditions: HCC 2998, 48 h, read-out: Activity; how it was run: as §1
NCI-H226 = assay: Cytotoxicity against human NCI-H226 cells assessed as cell growth at 10^-5 M after 48 hrs by SRB assay; conditions: NCI-H226, 48 h, read-out: Activity; how it was run: as §2

Molecule `CCOC(=O)/C(C#N)=C\Nc1ccc2ncnc(Nc3ccccc3Cl)c2c1` has a growth at 10 µM (ACHN) of 68.7%, a growth at 10 µM [1] of 99.6% and a growth at 10 µM (PC-3) of 98.8%. For the same molecule, the growth at 10 µM (M14) was 119%, the growth at 10 µM (Malme-3M) was 156% and the growth at 10 µM (CCRF-CEM) was 93.1%. For the same molecule, the growth at 10 µM (SF-539) was 111%, the growth at 10 µM (NCI-H460) was 98.7% and the growth at 10 µM (RXF 393) was 91.7%. The growth at 10 µM (DU-145) was 62.1%, the growth at 10 µM (HCT-116) was 113% and the growth at 10 µM (SNB-75) was 87.2%. The growth at 10 µM (U-251) was 96.3%, the growth at 10 µM (RPMI-8226) was 84.3% and the growth at 10 µM (Hs-578T) was 91%. The growth at 10 µM (UO-31) was 66.7%, the growth at 10 µM (OVCAR-4) was 124% and the growth at 10 µM (MCF7) was 110%. The growth at 10 µM (HOP-62) was 99.1%, the growth at 10 µM (SN12C) was 98.8% and the growth at 10 µM (SW-620) was 116%. For the same molecule, the growth at 10 µM (OVCAR-8) was 105%, the growth at 10 µM (IGROV-1) was 79.7% and the growth at 10 µM (A498) was 63.7%. It also gave a growth at 10 µM (MOLT-4) of 86.2%, a growth at 10 µM (SF-295) of 102% and a growth at 10 µM (MDA-MB-435) of 100%. For the same molecule, the growth at 10 µM (NCI-H23) was 103%, the growth at 10 µM (HCT-15) was 99% and the growth at 10 µM (MDA-MB-468) was 34.7%. It also gave a growth at 10 µM (HCC 2998) of 117% and a growth at 10 µM (NCI-H226) of 116%.
Molecule `CCOC(=O)/C(C#N)=C\Nc1ccc2ncnc(Nc3ccc(Cl)cc3Cl)c2c1` has a growth at 10 µM (ACHN) of 62.9%, a growth at 10 µM [1] of 85.4% and a growth at 10 µM (PC-3) of 59.3%. For the same molecule, the growth at 10 µM (M14) was 106%, the growth at 10 µM (Malme-3M) was 140% and the growth at 10 µM (CCRF-CEM) was 70.9%. It also gave a growth at 10 µM (SF-539) of 92.7%, a growth at 10 µM (NCI-H460) of 84.8% and a growth at 10 µM (RXF 393) of 77%. For the same molecule, the growth at 10 µM (DU-145) was 55.9%, the growth at 10 µM (HCT-116) was 92.9% and the growth at 10 µM (SNB-75) was 91.3%. For the same molecule, the growth at 10 µM (U-251) was 81.3%, the growth at 10 µM (RPMI-8226) was 79.5% and the growth at 10 µM (Hs-578T) was 75.5%. It also gave a growth at 10 µM (UO-31) of 42%, a growth at 10 µM (OVCAR-4) of 95.1% and a growth at 10 µM (MCF7) of 87.6%. It also gave a growth at 10 µM (HOP-62) of 101%, a growth at 10 µM (SN12C) of 89.5% and a growth at 10 µM (SW-620) of 100%. For the same molecule, the growth at 10 µM (OVCAR-8) was 87%, the growth at 10 µM (IGROV-1) was 55% and the growth at 10 µM (A498) was 48.7%. For the same molecule, the growth at 10 µM (MOLT-4) was 58.8%, the growth at 10 µM (SF-295) was 82.2% and the growth at 10 µM (MDA-MB-435) was 75.7%. The growth at 10 µM (NCI-H23) was 99.5%, the growth at 10 µM (HCT-15) was 92.7% and the growth at 10 µM (MDA-MB-468) was 56.4%. It also gave a growth at 10 µM (HCC 2998) of 119% and a growth at 10 µM (NCI-H226) of 99.8%.
`C#Cc1cccc(Nc2ncnc3ccc(N/C=C(\C#N)C(=O)OCC)cc23)c1` gave a growth at 10 µM (ACHN) of 63.1%, a growth at 10 µM [1] of 100% and a growth at 10 µM (PC-3) of 91.4%. The growth at 10 µM (M14) was 114%, the growth at 10 µM (Malme-3M) was 119% and the growth at 10 µM (CCRF-CEM) was 103%. The growth at 10 µM (SF-539) was 97.8%, the growth at 10 µM (NCI-H460) was 100% and the growth at 10 µM (RXF 393) was 92.9%. The growth at 10 µM (DU-145) was 69.9%, the growth at 10 µM (HCT-116) was 103% and the growth at 10 µM (SNB-75) was 92.5%. For the same molecule, the growth at 10 µM (U-251) was 85.4%, the growth at 10 µM (RPMI-8226) was 101% and the growth at 10 µM (Hs-578T) was 103%. The growth at 10 µM (UO-31) was 58.6%, the growth at 10 µM (OVCAR-4) was 94% and the growth at 10 µM (MCF7) was 96.8%. For the same molecule, the growth at 10 µM (HOP-62) was 99.9%, the growth at 10 µM (SN12C) was 97.1% and the growth at 10 µM (SW-620) was 105%. For the same molecule, the growth at 10 µM (OVCAR-8) was 94.8%, the growth at 10 µM (IGROV-1) was 77.4% and the growth at 10 µM (A498) was 82.5%. For the same molecule, the growth at 10 µM (MOLT-4) was 87.5%, the growth at 10 µM (SF-295) was 95.6% and the growth at 10 µM (MDA-MB-435) was 92%. The growth at 10 µM (NCI-H23) was 98.2%, the growth at 10 µM (HCT-15) was 94.2% and the growth at 10 µM (MDA-MB-468) was 40.4%. The growth at 10 µM (HCC 2998) was 102% and the growth at 10 µM (NCI-H226) was 89.8%.
